Measured values: ChEMBL document CHEMBL4049426, “Identification of the Clinical Candidate (R)-(1-(4-Fluorophenyl)-6-((1-methyl-1H-pyrazol-4-yl)sulfonyl)-4,4a,5,6,7,8-hexahydro-1H-pyrazolo[3,4-g]isoquinolin-4a-yl)(4-(trifluoromethyl)pyridin-2-yl)methanone (CORT125134): A Selective Glucocorticoid Receptor (GR) Antagonist” (J Med Chem, 2017)

Legend:
[1] = Cmax in Sprague-Dawley CD-1 rat plasma at 3 mg/kg, po administered as cassette dose via gavage measured up to 24 hrs by LC/MS analysis; assay type: ADME, organism-based; parameters: dose 3 mg/kg, route oral
In short: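 Three male Sprague Dawley CD-1 rats (220-250g) with jugular vein catheters; three test compounds plus a reference dosed together by oral gavage, 3mg/kg each, in DMSO:0.5% methylcellulose 10:90 (0.6mg/mL per compound), 5mL/kg. Plasma sampled pre-dose and at 0.25, 0.5, 1, 2, 4, 6, 8, 24 h; LC/MS.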

Cytochrome P450 1A2 [2] = target: T1, Cytochrome P450 1A2 (Homo sapiens, UniProt P05177); test: Induction of CYP1A2 in human hepatocytes; assay type: ADME, cell-based
T1 sequence (P05177 whole entry): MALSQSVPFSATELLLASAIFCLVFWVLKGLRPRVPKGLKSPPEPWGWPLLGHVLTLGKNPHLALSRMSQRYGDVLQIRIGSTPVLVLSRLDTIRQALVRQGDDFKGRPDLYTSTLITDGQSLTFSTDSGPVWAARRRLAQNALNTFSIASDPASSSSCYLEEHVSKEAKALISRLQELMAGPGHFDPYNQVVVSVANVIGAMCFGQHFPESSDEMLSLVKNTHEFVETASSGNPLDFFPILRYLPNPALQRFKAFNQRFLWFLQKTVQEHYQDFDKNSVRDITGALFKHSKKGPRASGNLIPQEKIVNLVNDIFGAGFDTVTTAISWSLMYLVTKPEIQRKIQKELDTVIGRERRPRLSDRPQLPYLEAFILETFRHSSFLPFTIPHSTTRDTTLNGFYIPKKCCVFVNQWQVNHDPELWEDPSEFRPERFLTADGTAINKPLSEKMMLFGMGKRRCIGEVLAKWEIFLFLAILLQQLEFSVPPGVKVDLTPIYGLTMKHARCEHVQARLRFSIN

estrogen receptor = target: T2, estrogen receptor (Homo sapiens, UniProt P03372); test: Inhibition of radioligand binding to estrogen receptor (unknown origin) at 1 uM relative to control
T2 sequence (P03372 whole entry): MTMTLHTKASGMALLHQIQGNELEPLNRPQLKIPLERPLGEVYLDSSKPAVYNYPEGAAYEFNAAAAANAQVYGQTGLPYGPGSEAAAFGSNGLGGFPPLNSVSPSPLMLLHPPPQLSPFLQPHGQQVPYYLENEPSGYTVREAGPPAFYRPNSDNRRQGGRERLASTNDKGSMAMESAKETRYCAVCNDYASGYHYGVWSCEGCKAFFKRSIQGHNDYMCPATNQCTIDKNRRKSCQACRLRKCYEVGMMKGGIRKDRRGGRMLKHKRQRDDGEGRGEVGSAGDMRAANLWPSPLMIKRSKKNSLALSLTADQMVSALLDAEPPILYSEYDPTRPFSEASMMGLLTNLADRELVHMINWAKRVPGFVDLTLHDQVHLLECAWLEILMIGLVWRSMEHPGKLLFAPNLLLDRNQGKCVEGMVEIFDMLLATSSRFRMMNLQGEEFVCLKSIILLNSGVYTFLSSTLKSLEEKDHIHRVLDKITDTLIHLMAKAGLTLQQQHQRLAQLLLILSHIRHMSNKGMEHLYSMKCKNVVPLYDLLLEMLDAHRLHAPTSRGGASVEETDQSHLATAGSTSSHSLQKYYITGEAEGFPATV

Cytochrome P450 2B6 [3] = target: T3, Cytochrome P450 2B6 (Homo sapiens, UniProt P20813); test: Time-dependent inhibition of CYP2B6 (unknown origin); assay type: ADME
T3 sequence (P20813 whole entry): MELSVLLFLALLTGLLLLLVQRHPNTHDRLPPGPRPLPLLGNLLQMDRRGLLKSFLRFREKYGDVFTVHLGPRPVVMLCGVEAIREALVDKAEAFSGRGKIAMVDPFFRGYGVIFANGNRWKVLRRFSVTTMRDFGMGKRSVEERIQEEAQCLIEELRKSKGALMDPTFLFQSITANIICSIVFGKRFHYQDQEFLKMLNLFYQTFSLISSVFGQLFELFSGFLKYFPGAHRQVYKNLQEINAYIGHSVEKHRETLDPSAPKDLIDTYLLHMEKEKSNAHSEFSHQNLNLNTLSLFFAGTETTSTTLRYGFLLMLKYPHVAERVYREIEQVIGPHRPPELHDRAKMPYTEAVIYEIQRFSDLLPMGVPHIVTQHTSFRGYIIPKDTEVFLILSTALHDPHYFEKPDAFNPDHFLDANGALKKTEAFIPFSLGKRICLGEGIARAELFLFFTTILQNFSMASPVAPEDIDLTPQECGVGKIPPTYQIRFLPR

[4] = target: T4, Glucocorticoid receptor (Rattus norvegicus) (UniProt P06536); test: (§1) Antagonist activity at rat glucocorticoid receptor in primary hepatocytes assessed as dexamethasone-induced tyrosine amino transferase activity preincubated for 30 mins followed by dexamethasone addition measured after 20 hrs; assay type: cell-based
T4 sequence (whole entry): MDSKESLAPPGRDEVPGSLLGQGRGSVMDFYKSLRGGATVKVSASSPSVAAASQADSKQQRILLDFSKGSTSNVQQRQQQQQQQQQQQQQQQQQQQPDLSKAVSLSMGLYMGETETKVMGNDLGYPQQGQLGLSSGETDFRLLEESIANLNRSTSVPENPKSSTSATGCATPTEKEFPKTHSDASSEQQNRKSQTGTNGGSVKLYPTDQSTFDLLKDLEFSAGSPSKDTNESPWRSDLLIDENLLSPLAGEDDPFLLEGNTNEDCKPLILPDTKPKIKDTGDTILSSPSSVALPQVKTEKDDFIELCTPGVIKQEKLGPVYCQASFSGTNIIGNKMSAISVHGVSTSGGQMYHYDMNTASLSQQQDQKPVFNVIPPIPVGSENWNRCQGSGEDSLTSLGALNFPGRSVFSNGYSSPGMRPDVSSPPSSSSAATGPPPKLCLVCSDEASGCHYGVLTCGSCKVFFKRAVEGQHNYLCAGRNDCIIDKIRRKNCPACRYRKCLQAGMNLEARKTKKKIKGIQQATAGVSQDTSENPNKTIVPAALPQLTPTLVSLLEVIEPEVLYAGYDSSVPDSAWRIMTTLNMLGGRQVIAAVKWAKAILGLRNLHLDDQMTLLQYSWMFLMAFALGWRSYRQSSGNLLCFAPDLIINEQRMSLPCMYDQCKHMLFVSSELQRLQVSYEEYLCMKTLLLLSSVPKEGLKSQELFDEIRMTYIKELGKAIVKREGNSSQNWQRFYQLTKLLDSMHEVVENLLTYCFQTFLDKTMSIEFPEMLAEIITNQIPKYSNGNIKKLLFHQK

Glucocorticoid receptor = target: T5, Glucocorticoid receptor (Rattus norvegicus, UniProt P06536); test: as §1; assay type: cell-based
T5 sequence (P06536 whole entry): T4 sequence (whole entry)

[5] = AUC in monkey plasma at 20 mg/kg, po measured up to 24 hrs by LC/MS analysis; assay type: ADME, organism-based, Macaca mulatta; parameters: dose 20 mg/kg, time < 24 hr, route oral; details: rhesus monkey
In short: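 Monkey i.v./p.o. study: oral 20mg/kg in 10% DMSO, 0.1% Tween 80, 0.5% hydroxypropylmethylcellulose in water; i.v. dose 1mg/kg.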

Cytochrome P450 1A2 [6] = target: T1, Cytochrome P450 1A2; test: Inhibition of CYP1A2 (unknown origin); assay type: ADME
Cytochrome P450 2B6 [7] = target: T3, Cytochrome P450 2B6; test: Induction of CYP2B6 in human hepatocytes; assay type: ADME, cell-based
Cytochrome P450 1A2 [8] = target: T1, Cytochrome P450 1A2; test: Time-dependent inhibition of CYP1A2 (unknown origin); assay type: ADME

Cn1cc(S(=O)(=O)N2CCC3=Cc4c(cnn4-c4ccc(F)cc4)C[C@]3(C(=O)c3cc(C(F)(F)F)ccn3)C2)cn1 [RELACORILANT]
Cmax [1]: 0.262 µg/mL
Activity (Cytochrome P450 1A2 [2]): Not Active
inhibition at 1 µM (estrogen receptor): < 10%
TDI (Cytochrome P450 2B6 [3]): Not Active
Imax [4]: 54.2%
Ki (Glucocorticoid receptor): 0.012 µM
AUC at 24 h [5]: 11.7 µg·h/mL
IC50 (Cytochrome P450 1A2 [6]): > 10 µM
Activity (Cytochrome P450 2B6 [7]): Not Active
TDI (Cytochrome P450 1A2 [8]): Not Active
